Experimental data from different studies.
Matrix: plasma

Oc1c(Br)cc(Cl)c2cccnc12
AUC(0-inf) (Sprague-Dawley rat; subcutaneous, 10 mg/kg): 5300 ng·h/mL

CNCc1cc(-c2ccccc2F)n(S(=O)(=O)c2cccnc2)c1
AUC(0-inf) (Sprague-Dawley rat; oral, 10 mg/kg): 645 ng·h/mL

O=C(Nc1cc(F)c(F)c(F)c1)c1ccc(F)c(S(=O)(=O)NCc2cccc(B(O)O)c2)c1
AUC(0-inf) (male Sprague-Dawley rat; oral, 20 mg/kg): 37.6 ng·h/mL

COc1cc2c3c(n(CCCN4CCOCC4)c(=O)c2cc1OC)-c1cc2c(cc1C3=O)OCO2
AUC(0-inf) (male Fischer 344 rat; intravenous, 24 mg/m², single dose): 421 ng·h/mL

COc1ccc2c(Cc3ccccc3F)c3[n+](cc2c1OC)CCc1cc2c(cc1-3)OCO2.[Br-]
AUC(0-inf) (rat; intravenous, 5 mg/kg): 125 ng·h/mL

CCc1cc(OC)c2nccc(N3CCc4c(cc(Cn5ccnc5)cc4-c4cn(C)nc4C(F)(F)F)C3=O)c2c1
AUC(0-inf) (male Sprague-Dawley rat; intravenous, 3 mg/kg): 955 ng·h/mL

CCOC(=O)[C@@]12C[C@@H]1[C@@H](n1ccc3c(NC)nc(C#Cc4ccc(Cl)s4)nc31)[C@H](O)[C@@H]2O
AUC(0-inf) (male Sprague-Dawley rat; oral, 10 mg/kg): 371 ng·h/mL

COCCOC(=O)C1=C(C)NC(C)=C(C(=O)OC(C)C)C1c1cccc([N+](=O)[O-])c1 (centres unmarked)
AUC(0-inf) (male Sprague-Dawley rat; oral, 12 mg/kg): 502 ng·h/mL

COc1ccc2c(=O)n(C)c(-c3ccccc3)nc2c1
AUC(0-inf) (male Sprague-Dawley rat; intravenous, 2 mg/kg): 857 ng·h/mL

COc1ccc2c(Cc3ccccc3F)c3n(c(=O)c2c1OC)CCc1cc2c(cc1-3)OCO2
AUC(0-inf) (rat; intravenous, 5 mg/kg): 22700 ng·h/mL

CCc1cc(C(=O)NC)c2nccc(N3CCc4c(cc(Cn5ccnc5)cc4-c4cn(C)nc4C(F)(F)F)C3=O)c2c1
AUC(0-inf) (male Sprague-Dawley rat; oral, 100 mg/kg): 117000 ng·h/mL

COc1nc(-c2cc(C)c(N[C@@H](C)c3cc(F)cc(F)c3)nn2)ccc1-n1cnc(C)c1
AUC(0-inf) (male Sprague-Dawley rat; oral, 5 mg/kg, single dose): 31900 ng·h/mL

Cc1c(-c2ccccc2)cccc1N1C(=O)c2cc(CN[C@H](C(=O)O)C(C)O)c(OCc3cccc(C#N)c3)cc2C1=O (some centres unmarked)
AUC(0-inf) (Sprague-Dawley rat; intravenous, 5 mg/kg): 3260 ng·h/mL

CNC(=O)c1c(C)oc2cc(Oc3ncnc4cc(OC)c(OC)cc34)ccc12
AUC(0-inf) (Sprague-Dawley rat; oral, 1 mg/kg, single dose): 6270 ng·h/mL
